# Test system: U2OS
# Assay: Multiplex assay against U2OS
# Assay type: toxicity, cell-based
# Details: human
# In short: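 Hoechst33342, BioTracker Green Microtubule Cytoskeleton Dye, MitoTracker Red and Annexin V Alexa Fluor 680 were added to live cells at seeding, and imaging on a CQ1 microscope at 37°C and 5% CO2 followed compound addition. Gating by CellPathfinder machine learning separated cells into Hoechst high-intensity objects or normal cells, then normal cells into healthy, pyknosed or fragmented nuclei, then pyknosed cells into mitotic or apoptotic. Per cents of healthy-nucleus cells are reported for the tubulin, mitochondrial-mass and membrane-permeability phenotypes.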
# [1] = 12 h, 1 µM, compound concentration 1 uM, replicate 1
# [2] = 12 h, 1 µM, compound concentration 1 uM, replicate 2
# [3] = 12 h, 10 µM, compound concentration 10 uM, replicate 1
# [4] = 12 h, 10 µM, compound concentration 10 uM, replicate 2
# [5] = 24 h, 1 µM, compound concentration 1 uM, replicate 1
# [6] = 24 h, 1 µM, compound concentration 1 uM, replicate 2
# [7] = 24 h, 10 µM, compound concentration 10 uM, replicate 1
# [8] = 24 h, 10 µM, compound concentration 10 uM, replicate 2
smiles,measurement,setting,value
Cc1nc(N2CC[C@H](O)C2)ncc1-c1cc(C(F)(F)F)cc2[nH]ncc12,Population Apoptotic (%),[1],25%
same,Population Fragmented Nuclei (%),[1],2%
same,Population Healthy Nuclei (%),[1],93%
same,Population Hoechst High Intensity Objects (%),[1],3%
same,Population Membrane Permeable-Phenotype (%),[1],6%
same,Population Mitochondria Different-Phenotype (%),[1],24%
same,Population Mitotic Cells (%),[1],75%
same,Population Normal (%),[1],96%
same,Population Pyknosed Nuclei (%),[1],4%
same,Population Tubulin-Different-Phenotype (%),[1],22%
same,Total Cell Count,[1],181
same,Population Apoptotic (%),[2],14%
same,Population Fragmented Nuclei (%),[2],4%
same,Population Healthy Nuclei (%),[2],89%
same,Population Hoechst High Intensity Objects (%),[2],11%
same,Population Membrane Permeable-Phenotype (%),[2],5%
same,Population Mitochondria Different-Phenotype (%),[2],28%
same,Population Mitotic Cells (%),[2],85%
same,Population Normal (%),[2],88%
same,Population Pyknosed Nuclei (%),[2],5%
same,Population Tubulin-Different-Phenotype (%),[2],19%
same,Total Cell Count,[2],111
same,Population Apoptotic (%),[3],60%
same,Population Fragmented Nuclei (%),[3],6%
same,Population Healthy Nuclei (%),[3],88%
same,Population Hoechst High Intensity Objects (%),[3],1%
same,Population Membrane Permeable-Phenotype (%),[3],8%
same,Population Mitochondria Different-Phenotype (%),[3],22%
same,Population Mitotic Cells (%),[3],40%
same,Population Normal (%),[3],98%
same,Population Pyknosed Nuclei (%),[3],5%
same,Population Tubulin-Different-Phenotype (%),[3],26%
same,Total Cell Count,[3],158
same,Population Apoptotic (%),[4],16%
same,Population Fragmented Nuclei (%),[4],9%
same,Population Healthy Nuclei (%),[4],84%
same,Population Hoechst High Intensity Objects (%),[4],12%
same,Population Membrane Permeable-Phenotype (%),[4],6%
same,Population Mitochondria Different-Phenotype (%),[4],31%
same,Population Mitotic Cells (%),[4],83%
same,Population Normal (%),[4],87%
same,Population Pyknosed Nuclei (%),[4],6%
same,Population Tubulin-Different-Phenotype (%),[4],41%
same,Total Cell Count,[4],153
same,Population Apoptotic (%),[5],27%
same,Population Fragmented Nuclei (%),[5],1%
same,Population Healthy Nuclei (%),[5],94%
same,Population Hoechst High Intensity Objects (%),[5],1%
same,Population Membrane Permeable-Phenotype (%),[5],7%
same,Population Mitochondria Different-Phenotype (%),[5],25%
same,Population Mitotic Cells (%),[5],72%
same,Population Normal (%),[5],98%
same,Population Pyknosed Nuclei (%),[5],4%
same,Population Tubulin-Different-Phenotype (%),[5],24%
same,Total Cell Count,[5],260
same,Population Apoptotic (%),[6],14%
same,Population Fragmented Nuclei (%),[6],3%
same,Population Healthy Nuclei (%),[6],92%
same,Population Hoechst High Intensity Objects (%),[6],6%
same,Population Membrane Permeable-Phenotype (%),[6],3%
same,Population Mitochondria Different-Phenotype (%),[6],24%
same,Population Mitotic Cells (%),[6],85%
same,Population Normal (%),[6],93%
same,Total Cell Count,[6],121
same,Population Apoptotic (%),[7],27%
same,Population Fragmented Nuclei (%),[7],3%
same,Population Healthy Nuclei (%),[7],91%
same,Population Hoechst High Intensity Objects (%),[7],4%
same,Population Membrane Permeable-Phenotype (%),[7],5%
same,Population Mitochondria Different-Phenotype (%),[7],12%
same,Population Mitotic Cells (%),[7],72%
same,Population Normal (%),[7],95%
same,Population Pyknosed Nuclei (%),[7],4%
same,Population Tubulin-Different-Phenotype (%),[7],28%
same,Total Cell Count,[7],173
same,Population Apoptotic (%),[8],21%
same,Population Fragmented Nuclei (%),[8],5%
same,Population Healthy Nuclei (%),[8],81%
same,Population Hoechst High Intensity Objects (%),[8],9%
same,Population Membrane Permeable-Phenotype (%),[8],13%
same,Population Mitochondria Different-Phenotype (%),[8],40%
same,Population Mitotic Cells (%),[8],78%
same,Population Normal (%),[8],90%
same,Population Pyknosed Nuclei (%),[8],12%
same,Population Tubulin-Different-Phenotype (%),[8],46%
same,Total Cell Count,[8],141
C=CC(=O)Nc1ccc2[nH]c(=O)n(C3CCN(Cc4ccc(-c5nc6cc[nH]c(=O)c6cc5-c5ccccc5)cc4)CC3)c2c1 [Borussertib],Population Apoptotic (%),[1],25%
same,Population Fragmented Nuclei (%),[1],5%
same,Population Healthy Nuclei (%),[1],91%
same,Population Hoechst High Intensity Objects (%),[1],3%
same,Population Membrane Permeable-Phenotype (%),[1],12%
same,Population Mitochondria Different-Phenotype (%),[1],35%
same,Population Mitotic Cells (%),[1],75%
same,Population Normal (%),[1],96%
same,Population Pyknosed Nuclei (%),[1],2%
same,Population Tubulin-Different-Phenotype (%),[1],29%
same,Total Cell Count,[1],158
same,Population Apoptotic (%),[2],28%
same,Population Healthy Nuclei (%),[2],87%
same,Population Hoechst High Intensity Objects (%),[2],14%
same,Population Membrane Permeable-Phenotype (%),[2],11%
same,Population Mitochondria Different-Phenotype (%),[2],21%
same,Population Mitotic Cells (%),[2],71%
same,Population Normal (%),[2],85%
same,Population Pyknosed Nuclei (%),[2],6%
same,Population Tubulin-Different-Phenotype (%),[2],23%
same,Total Cell Count,[2],124
same,Population Apoptotic (%),[3],54%
same,Population Fragmented Nuclei (%),[3],2%
same,Population Healthy Nuclei (%),[3],84%
same,Population Hoechst High Intensity Objects (%),[3],4%
same,Population Membrane Permeable-Phenotype (%),[3],24%
same,Population Mitochondria Different-Phenotype (%),[3],18%
same,Population Mitotic Cells (%),[3],45%
same,Population Normal (%),[3],95%
same,Population Pyknosed Nuclei (%),[3],13%
same,Population Tubulin-Different-Phenotype (%),[3],38%
same,Total Cell Count,[3],190
same,Population Apoptotic (%),[4],60%
same,Population Fragmented Nuclei (%),[4],6%
same,Population Healthy Nuclei (%),[4],77%
same,Population Hoechst High Intensity Objects (%),[4],8%
same,Population Membrane Permeable-Phenotype (%),[4],33%
same,Population Mitochondria Different-Phenotype (%),[4],28%
same,Population Mitotic Cells (%),[4],40%
same,Population Normal (%),[4],91%
same,Population Pyknosed Nuclei (%),[4],15%
same,Population Tubulin-Different-Phenotype (%),[4],32%
same,Total Cell Count,[4],104
same,Population Apoptotic (%),[5],36%
same,Population Fragmented Nuclei (%),[5],1%
same,Population Healthy Nuclei (%),[5],93%
same,Population Hoechst High Intensity Objects (%),[5],2%
same,Population Membrane Permeable-Phenotype (%),[5],8%
same,Population Mitochondria Different-Phenotype (%),[5],22%
same,Population Mitotic Cells (%),[5],63%
same,Population Normal (%),[5],97%
same,Population Pyknosed Nuclei (%),[5],5%
same,Population Tubulin-Different-Phenotype (%),[5],34%
same,Total Cell Count,[5],220
same,Population Apoptotic (%),[6],37%
same,Population Fragmented Nuclei (%),[6],9%
same,Population Healthy Nuclei (%),[6],84%
same,Population Hoechst High Intensity Objects (%),[6],7%
same,Population Membrane Permeable-Phenotype (%),[6],10%
same,Population Mitochondria Different-Phenotype (%),[6],29%
same,Population Mitotic Cells (%),[6],62%
same,Population Normal (%),[6],92%
same,Population Pyknosed Nuclei (%),[6],6%
same,Population Tubulin-Different-Phenotype (%),[6],28%
same,Total Cell Count,[6],137
same,Population Apoptotic (%),[7],66%
same,Population Fragmented Nuclei (%),[7],6%
same,Population Healthy Nuclei (%),[7],85%
same,Population Hoechst High Intensity Objects (%),[7],2%
same,Population Membrane Permeable-Phenotype (%),[7],13%
same,Population Mitochondria Different-Phenotype (%),[7],19%
same,Population Mitotic Cells (%),[7],33%
same,Population Normal (%),[7],97%
same,Population Pyknosed Nuclei (%),[7],7%
same,Population Tubulin-Different-Phenotype (%),[7],26%
same,Total Cell Count,[7],238
same,Population Apoptotic (%),[8],83%
same,Population Fragmented Nuclei (%),[8],12%
same,Population Healthy Nuclei (%),[8],76%
same,Population Hoechst High Intensity Objects (%),[8],13%
same,Population Membrane Permeable-Phenotype (%),[8],21%
same,Population Mitochondria Different-Phenotype (%),[8],28%
same,Population Mitotic Cells (%),[8],16%
same,Population Normal (%),[8],86%
same,Population Pyknosed Nuclei (%),[8],11%
same,Population Tubulin-Different-Phenotype (%),[8],22%
same,Total Cell Count,[8],121
